An excerpt weighted towards active compounds, which were near 2.9% of everything screened.
MEKK3 PB1 HTS: raises or lowers MEK5 binding to the human MEKK3 PB1 domain; AID 1529; 290,000 compounds, 1.4% hits; bead-based flow cytometry, Alexa488-MEK5 binding to MEKK3; actives lie on both sides; 0 = blocked by unlabeled MEK5, 100 = vehicle; binding response (% of control), % at 10 µM; Q99759;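 active means binding response more than 3 SD above or below the average of its plate-row segment, actives on both sides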;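 further: Alexa488 bead fluorescence after subtracting the streptavidin-only scavenger bead signal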
Target sequence (Q99759 whole entry, looked up, the tested form may be a part): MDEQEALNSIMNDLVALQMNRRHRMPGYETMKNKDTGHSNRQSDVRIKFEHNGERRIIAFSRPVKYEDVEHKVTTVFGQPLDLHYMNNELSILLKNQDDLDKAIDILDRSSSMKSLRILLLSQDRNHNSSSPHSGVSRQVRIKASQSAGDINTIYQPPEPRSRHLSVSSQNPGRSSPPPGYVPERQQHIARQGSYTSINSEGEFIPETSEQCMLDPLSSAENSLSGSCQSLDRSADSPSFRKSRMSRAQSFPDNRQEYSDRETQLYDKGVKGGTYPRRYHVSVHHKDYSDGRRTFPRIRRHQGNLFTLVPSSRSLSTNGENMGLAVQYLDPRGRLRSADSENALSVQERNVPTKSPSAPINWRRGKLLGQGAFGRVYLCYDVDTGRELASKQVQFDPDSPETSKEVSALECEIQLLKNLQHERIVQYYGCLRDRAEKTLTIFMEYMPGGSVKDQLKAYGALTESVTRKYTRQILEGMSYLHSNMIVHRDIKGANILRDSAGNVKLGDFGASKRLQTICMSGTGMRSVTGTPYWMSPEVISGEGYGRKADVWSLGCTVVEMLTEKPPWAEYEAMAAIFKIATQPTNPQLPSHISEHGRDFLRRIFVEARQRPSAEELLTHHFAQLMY
MEKK2 WT-MEK5: raises or lowers MEK5 binding to wildtype human MEKK2 PB1 domain; Q9Y2U5; bead flow cytometry, Alexa488-MEK5 binding to MEKK2 WT; actives lie on both sides; binding response (% of control), % at 10 µM; 290,000 compounds, 1.1% hits; in the data active means binding response below about 67% or above about 130%
Apaf1 inhib: inhibitors of human Apaf-1 apoptosome. reconstituted apoptosome caspase-3 activity, DEVD-Rh110 fluorescence. inhibition, % at 20 µM. 330,000 compounds, 0.71% hits; active means inhibition of at least 40% at 20 µM;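 further: plate controls were DMSO wells for no effect and DEVD-CHO caspase inhibitor wells for full effect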
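Material: biochemical Apaf-1 apoptosome reconstitution. Medium: Hepes buffer, pH 7.5. Also added: cytochrome c activation, bis-DEVD rhodamine 110 substrate. Timing: 30 min compound preincubation, 50 min activation, room temperature. Measured by: rhodamine 110 fluorescence at Ex 480/Em 540 nm.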
UBC13 inh: blocks human UBC13 polyubiquitin chain formation | inhibition, % at 20 µM | 330,000 compounds, 0.47% hits | TR-FRET | P61088; in the data active means inhibition above about 45%, passing the limit was not always enough
Target sequence (P61088 whole entry, looked up): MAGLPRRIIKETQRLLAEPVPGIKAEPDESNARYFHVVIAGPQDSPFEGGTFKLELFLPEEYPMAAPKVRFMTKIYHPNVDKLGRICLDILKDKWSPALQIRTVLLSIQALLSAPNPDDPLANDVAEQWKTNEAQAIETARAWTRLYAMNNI
MEKK2 mut-MEK5: signal of MEK5 binding to mutant human MEKK2 PB1 domain; bead flow cytometry, Alexa488-MEK5 binding to MEKK2 mutant; percent response, % at 10 µM; 290,000 compounds, 0.35% hits; AID 1530; in the data active means percent response above about 24%, passing the limit was not always enough
MEKK2wt confirm: raises or lowers MEK5 binding to wildtype human MEKK2, retest | 5,900 compounds, 2.4% hits | shares compounds with MEKK3 PB1 HTS | binding response (% of control), % at 10 µM | bead flow cytometry, Alexa488-MEK5 binding to MEKK2 WT; actives lie on both sides; in the data active means binding response below about 16% or above about 210%; inactive means in between
MEKK2mut confirm: signal of MEK5 binding to mutant human MEKK2, retest; bead flow cytometry, Alexa488-MEK5 binding to MEKK2 mutant; percent response, % at 10 µM; 5,900 compounds, 2% hits; shares compounds with MEKK3 PB1 HTS; in the data active means percent response mostly above about 71%, no sharp cut-off; inactive means mostly below about 38%;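 further: higher means compound restores mutant binding toward wildtype level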
MEKK3-MEK5 inh: confirmation of inhibitors of MEK5 binding to human MEKK3 | binding response (% of control), % at 10 µM | bead flow cytometry, Alexa488-MEK5 binding to MEKK3; active compounds read low | shares compounds with MEKK3 PB1 HTS | 5,900 compounds, 1.8% hits;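 active means binding response below 72% of control, or above a set upper limit, though filed actives all read lower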;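 further: 100% = DMSO only wells and 0% = binding blocked by excess unlabeled MEK5; lower values mean stronger disruption of MEK5 binding to MEKK3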
Numbers without * were called inactive; nt = no result shown; [ ] = remark or other dose.

SMILES | MEKK3 PB1 HTS | MEKK2 WT-MEK5 | Apaf1 inhib | UBC13 inh | MEKK2 mut-MEK5 | MEKK2wt confirm | MEKK2mut confirm | MEKK3-MEK5 inh
CCOC(=O)Nc1c(C(=O)OC)[nH]c2cc(OC)ccc12 | 107.0 | 102.0 | -0.5 | 0.6 | 11.0 | nt | nt | nt
COC(=O)Cn1ncc(N(C)Cc2ccccc2)c(Cl)c1=O | 98.0 | 97.0 | 1.9 | -5.6 | -6.0 | nt | nt | nt
O=C(O)CCC(=O)N1N=C(c2ccccc2)CC1c1ccc2nccnc2c1 (stereo not given) | 106.0 | 104.0 | 1.0 | -13.0 | 0.0 | nt | nt | nt
S=c1[nH]nc(-c2cc(-c3ccccc3)n[nH]2)n1/N=C/c1ccccc1 | 107.0 | 100.0 | 2.6 | -2.4 | 7.0 | nt | nt | nt
Cc1cc(C)n(C(C)CC(=O)Nc2ccc3c(c2)OCO3)n1 (stereo not given) | 100.0 | 102.0 | -8.7 | 9.7 | 2.0 | nt | nt | nt
Cc1cccc(NC(=O)c2ccc(NCCc3ccccc3)c([N+](=O)[O-])c2)c1 | 135.0* | 107.0 | -4.4 | -24.9 | 0.0 | 96.0 | -4.0 | 99.0
Cc1ccc(N(Cc2cc3ccc(C)cc3[nH]c2=O)C(=O)c2ccco2)c(C)c1 | 132.0* | 117.0 | -2.4 | -4.7 | 22.0 | 102.0 | 5.0 | 107.0
CCC(NC(=O)NCc1ccccc1)(C(F)(F)F)C(F)(F)F | 151.0* | 106.0 | 6.6 | -8.2 | 0.0 | 101.0 | 2.0 | 104.0
COc1ccc(/C=N/S(=O)(=O)CCc2ccccc2)c(OC)c1 | 69.0*[inhibitor] | 96.0 | 0.6 | 4.6 | -1.0 | 104.0 | 4.0 | 106.0
O=C(O)c1[nH]c2ccccc2c1CC(=O)N1CCN(c2ccccc2)CC1 | 132.0* | 112.0 | 2.0 | -3.1 | 3.0 | 103.0 | 4.0 | 104.0
COCC1CCN(C(=O)c2cc(COc3ccc(OC)c4ccccc34)on2)C1 (stereo not given) | 91.0 | 92.0 | 28.0 | -4.0 | -9.0 | nt | nt | nt
CCOc1ccc(-n2c(SCc3ccc([N+](=O)[O-])cc3)nnc2-c2ccc(OC)cc2)cc1 | 143.0* | 102.0 | -303.7 | -3.8 | 0.0 | 99.0 | -2.0 | 103.0
CC(=O)N1CCc2cc(S(=O)(=O)CCC(=O)N3CCc4ccccc4C3)ccc21 | 17.0*[inhibitor] | 22.0*[inhibitor] | 8.4 | -6.4 | -12.0 | 103.0 | 2.0 | 103.0
COc1cccc(OC)c1/C=C/C(=O)NC1CCCCC1 | 103.0 | 100.0 | 5.9 | 1.2 | -1.0 | nt | nt | nt
CCCN1CNc2c(c(=O)[nH]c(=S)n2CCc2ccc(OC)c(OC)c2)C1 | 99.0 | 100.0 | -5.5 | -8.2 | 1.0 | nt | nt | nt
O=C(NCC1CCCO1)C1CCCN1C(=O)NC1CCCCC1 (stereo not given) | 99.0 | 98.0 | 12.4 | -2.9 | -3.0 | nt | nt | nt
CCCN1C(=O)/C(=C\C=C2/Sc3ccccc3N2CCO)SC1=S | 68.0*[inhibitor] | 33.0*[inhibitor] | 5.5 | -92.6 | -17.0 | 90.0 | -8.0 | 96.0
O=[N+]([O-])c1ccc(N2CCNCC2)cc1Sc1nc2ccccc2[nH]1 | 104.0 | 144.0* | -3.2 | 2.7 | 19.0 | 107.0 | -1.0 | 102.0
COc1ccc(CNc2ncnc3cc(Cl)ccc23)cc1OC | 101.0 | 101.0 | nt | nt | 5.0 | nt | nt | nt
COc1cc(CCC(=O)OCC(=O)Nc2nc(C)c(Cl)cc2Cl)cc(OC)c1OC | 102.0 | 12.0*[inhibitor] | -21.9 | -0.4 | -32.0 | 95.0 | -10.0 | 97.0
O=C(NCC1OCCc2ccccc21)c1ccc(NC(=O)c2ccc(Cl)cc2)cc1 (stereo not given) | 134.0* | 112.0 | 3.3 | -0.7 | 2.0 | 105.0 | 9.0 | 106.0
COc1ccc(C(=O)NCc2ccc3c(c2)cc(C)n3C)cc1 | 90.0 | 91.0 | -1.3 | 2.4 | 8.0 | nt | nt | nt
COc1cc(CNCCc2ccccc2)cc(Br)c1OCC(=O)Nc1ccccc1C | 95.0 | 182.0* | 11.7 | 41.6 | 33.0 | 137.0 | 15.0 | 106.0
COc1ccccc1C(=O)NCCNc1ccc([N+](=O)[O-])cc1Cl | 104.0 | 103.0 | 10.4 | -7.1 | 0.0 | nt | nt | nt
CCC1CN(C(=O)N2CCC(C(=O)Nc3ccccc3F)CC2)c2ccccc2O1 (stereo not given) | 100.0 | 99.0 | -1.3 | 0.7 | 5.0 | nt | nt | nt
SMILES | MEKK3 PB1 HTS | MEKK2 WT-MEK5 | Apaf1 inhib | UBC13 inh | MEKK2 mut-MEK5 | MEKK2wt confirm | MEKK2mut confirm | MEKK3-MEK5 inh
Cc1cc(C(=O)Nc2cccc3ncccc23)no1 | 127.0* | 121.0 | -2.4 | -0.2 | 6.0 | 97.0 | -4.0 | 97.0
O=C(NCCC1=CCCCC1)C1CCN(S(=O)(=O)N2CCCC2)CC1 | 105.0 | 104.0 | -3.2 | -4.0 | 1.0 | nt | nt | nt
CN1C(=O)NC(c2ccc(O)cc2)C2=C1CN(c1ccc(O)cc1)C2=O (stereo not given) | 147.0* | 126.0 | -2.1 | 6.0 | 5.0 | 98.0 | -6.0 | 100.0
CCOc1ccc(/C=C/c2nc(C#N)c(NCCCN(C)C)o2)cc1 | 113.0 | 140.0* | 3.1 | 9.4 | 26.0* | 103.0 | 9.0 | 101.0
COc1cc(-c2cc(C(=O)Nc3ccc(S(=O)(=O)Nc4ncccn4)cc3)c3ccccc3n2)cc(OC)c1OC | 102.0 | 99.0 | -2.5 | 27.9 | 5.0 | nt | nt | nt
CC(=O)c1ccc(NS(=O)(=O)c2ccccc2)cc1 | 103.0 | 103.0 | -1.8 | -8.8 | -5.0 | nt | nt | nt
CC(CNC(=O)CC(C)(C)C)NC(=O)CC(C)(C)C (stereo not given) | 123.0* | 102.0 | 6.3 | -5.5 | 7.0 | 94.0 | 0.0 | 102.0
Cc1nnc(SCC(=O)Nc2cc(C(C)(C)C)nn2-c2ccccc2)s1 | 92.0 | 95.0 | -3.8 | -11.4 | -2.0 | nt | nt | nt
COc1cccc(C(=O)COC(=O)c2n[nH]c(=O)c3ccccc23)c1 | 60.0*[inhibitor] | 71.0 | 7.5 | 5.0 | -12.0 | 101.0 | 4.0 | 104.0
Cc1cccc(NC(=O)c2cc(Cl)ccc2[N+](=O)[O-])c1 | 147.0* | 111.0 | 0.8 | -1.2 | 1.0 | 116.0 | 3.0 | 103.0
Cc1cccc(NC(=S)N2CCC(NC(=O)c3cccc(F)c3)CC2)c1 | 101.0 | 105.0 | 8.4 | -2.6 | 5.0 | nt | nt | nt
COc1ccc(CN(C(=O)c2snc(C(N)=O)c2N)C(CC(C)C)C(=O)NC2CCCCC2)cc1 (stereo not given) | 96.0 | 90.0 | 21.8 | 14.7 | -8.0 | nt | nt | nt
O=C(c1ccccc1)c1c2c(cc3sc4ccccc4[n+]13)-c1cccc3cccc-2c13 | 91.0 | 60.0*[inhibitor] | nt | nt | -3.0 | 91.0 | -2.0 | 93.0
COc1ccc(S(=O)Cc2ccc(C(=O)NCc3cccc(OC)c3)o2)cc1 (stereo not given) | 93.0 | 93.0 | -4.6 | 2.5 | -1.0 | nt | nt | nt
O=C(Cn1c(=O)n(-c2ccccc2)c(=O)c2oc3ccccc3c21)Nc1ccccc1 | 131.0* | 103.0 | 1.5 | -3.3 | 0.0 | 106.0 | 4.0 | 102.0
CCC(=O)N1CC2(C)CN(C(=O)CC)CC(C)(C1)C2 | 129.0* | 122.0 | 0.8 | 7.6 | 8.0 | 100.0 | -3.0 | 101.0

High-throughput results: PubChem BioAssay, several laboratories
